Test results as given in ChEMBL document CHEMBL2150978, “Phosphorodiamidates as a promising new phosphate prodrug motif for antiviral drug discovery: application to anti-HCV agents” (J Med Chem, 2011).

Tests used:
Hepatitis C virus = assay: Antiviral activity against Hepatitis C virus subtype 1b Con1 infected in human Huh7 cells assessed as inhibition of HCV replicon-encoded Renilla luciferase reporter activity after 72 hrs by HCV replicon assay; type: functional, organism-based, Hepacivirus hominis; details: Con1, Huh-7, 72 h
Procedure, shortened: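 Huh7 cells stably carrying a bicistronic subgenomic genotype 1b (Con1) replicon with Renilla luciferase reporter, seeded at 2 × 10⁴ cells/well the day before. Four-fold serial dilutions in growth medium, no-drug controls on each plate; 3 days at 37 °C, 5% CO₂. Luciferase reagent 20 min, then luminescence (RLU) read; EC₅₀ derived.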

[1] = Cytotoxicity against human HuH7 cells after 3 days; type: cell-based, Huh-7
Procedure, shortened: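 Huh7 replicon cells seeded at 2 × 10⁴ per well one day before dosing. Four-fold serial dilutions in growth medium, no-drug controls on each plate. Incubated 3 days at 37 °C, 5% CO₂. Viability read by CellTiter-Glo luminescence after 20 min with reagent.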

Question: For `COc1nc(N)nc2c1ncn2[C@@H]1O[C@H](COP(=O)(N[C@H](C(=O)OC2CCCCC2)c2ccccc2)N[C@H](C(=O)OC2CCCCC2)c2ccccc2)[C@@H](O)[C@@]1(C)O` (mixture of isomers), which EC50 (Hepatitis C virus) is on record?
Answer: Its EC50 is 0.32 µM.

Question: What about the EC90 (Hepatitis C virus) of the same compound?
Answer: The EC90 was 1.8 µM.

Question: And the CC50 at 72 h [1]?
Answer: Its CC50 at 72 h is 18 µM.

Question: With `COc1nc(N)nc2c1ncn2[C@@H]1O[C@H](COP(=O)(N[C@H](C(=O)OCC(C)(C)C)c2ccccc2)N[C@H](C(=O)OCC(C)(C)C)c2ccccc2)[C@@H](O)[C@@]1(C)O` (mixture of isomers) as the compound, how does the EC50 (Hepatitis C virus) read?
Answer: Its EC50 is 0.27 µM.

Question: What about the EC90 (Hepatitis C virus) of the same compound?
Answer: The EC90 was 1.5 µM.

Question: What about the CC50 at 72 h [1] of the same compound?
Answer: Its CC50 at 72 h is 24 µM.

Question: With `COc1nc(N)nc2c1ncn2[C@@H]1O[C@H](COP(=O)(N[C@H](C(=O)N[C@@H](C)C(=O)OCC(C)(C)C)C(C)C)N[C@H](C(=O)N[C@@H](C)C(=O)OCC(C)(C)C)C(C)C)[C@@H](O)[C@@]1(C)O` (mixture of isomers) as the compound, how does the EC50 (Hepatitis C virus) read?
Answer: The EC50 was 0.54 µM.

Question: What about the EC90 (Hepatitis C virus) of the same compound?
Answer: Its EC90 is 2.4 µM.

Question: What about the CC50 at 72 h [1] of the same compound?
Answer: Its CC50 at 72 h is greater than 100 µM.

Question: Which EC50 (Hepatitis C virus) does the source give for `COc1nc(N)nc2c1ncn2[C@@H]1O[C@H](COP(=O)(NCCC(=O)OCc2ccccc2)NCCC(=O)OCc2ccccc2)[C@@H](O)[C@@]1(C)O` (mixture of isomers) here?
Answer: Its EC50 is 3.8 µM.

Question: And the EC90 (Hepatitis C virus)?
Answer: The EC90 was greater than 10 µM.

Question: What about the CC50 at 72 h [1] of the same compound?
Answer: Its CC50 at 72 h is greater than 100 µM.

Question: For `CCCCNP(=O)(NCCCC)OC[C@H]1O[C@@H](n2cnc3c(OC)nc(N)nc32)[C@](C)(O)[C@@H]1O` (mixture of isomers), which EC50 (Hepatitis C virus) is on record?
Answer: The EC50 was 37.8 µM.

Question: What about the EC90 (Hepatitis C virus) of the same compound?
Answer: Its EC90 is greater than 40 µM.

Question: What about the CC50 at 72 h [1] of the same compound?
Answer: The CC50 at 72 h was greater than 100 µM.

Question: With `COc1nc(N)nc2c1ncn2[C@@H]1O[C@H](COP(=O)(N2CCOCC2)N2CCOCC2)[C@@H](O)[C@@]1(C)O` (mixture of isomers) as the compound, how does the EC50 (Hepatitis C virus) read?
Answer: Its EC50 is greater than 100 µM.

Question: What about the EC90 (Hepatitis C virus) of the same compound?
Answer: Its EC90 is greater than 100 µM.

Question: What about the CC50 at 72 h [1] of the same compound?
Answer: The CC50 at 72 h was greater than 100 µM.

Question: For `COc1nc(N)nc2c1ncn2[C@@H]1O[C@H](COP(=O)(N[C@@H](C)C(=O)OC2CCCCC2)N[C@@H](C)C(=O)OC2CCCC2)[C@@H](O)[C@@]1(C)O` (mixture of isomers), which EC50 (Hepatitis C virus) is on record?
Answer: Its EC50 is 0.04 µM.

Question: And the EC90 (Hepatitis C virus)?
Answer: Its EC90 is 0.16 µM.

Question: What about the CC50 at 72 h [1] of the same compound?
Answer: The CC50 at 72 h was greater than 100 µM.

Question: With `COc1nc(N)nc2c1ncn2[C@@H]1O[C@H](COP(=O)(N[C@@H](C)C(=O)OCc2ccccc2)N[C@@H](C)C(=O)OCC(C)(C)C)[C@@H](O)[C@@]1(C)O` (mixture of isomers) as the compound, how does the EC50 (Hepatitis C virus) read?
Answer: Its EC50 is 0.15 µM.

Question: And the EC90 (Hepatitis C virus)?
Answer: The EC90 was 0.4 µM.

Question: What about the CC50 at 72 h [1] of the same compound?
Answer: Its CC50 at 72 h is greater than 100 µM.

Question: For `COc1nc(N)nc2c1ncn2[C@@H]1O[C@H](COP(=O)(N[C@@H](C)C(=O)OCC(C)(C)C)N[C@@H](C)C(=O)OC(C)(C)C)[C@@H](O)[C@@]1(C)O` (mixture of isomers), which EC50 (Hepatitis C virus) is on record?
Answer: Its EC50 is 0.15 µM.

Question: What about the EC90 (Hepatitis C virus) of the same compound?
Answer: The EC90 was 0.57 µM.

Question: And the CC50 at 72 h [1]?
Answer: Its CC50 at 72 h is greater than 100 µM.

Question: With `COc1nc(N)nc2c1ncn2[C@@H]1O[C@H](COP(=O)(N[C@@H](C)C(=O)OCC(C)(C)C)N[C@@H](C)C(=O)OC2CCCCC2)[C@@H](O)[C@@]1(C)O` (mixture of isomers) as the compound, how does the EC50 (Hepatitis C virus) read?
Answer: Its EC50 is 0.04 µM.

Question: What about the EC90 (Hepatitis C virus) of the same compound?
Answer: Its EC90 is 0.15 µM.

Question: And the CC50 at 72 h [1]?
Answer: The CC50 at 72 h was greater than 100 µM.

Question: What does the source list for `COC(=O)[C@@H]1CCCN1P(=O)(N[C@@H](C)C(=O)OCC(C)(C)C)OC[C@H]1O[C@@H](n2cnc3c(OC)nc(N)nc32)[C@](C)(O)[C@@H]1O` (mixture of isomers)?
Answer: EC50 (Hepatitis C virus): 0.49 µM; EC90 (Hepatitis C virus): 2.2 µM; CC50 at 72 h [1]: > 100 µM

Question: For `COC(=O)[C@@H](NP(=O)(N[C@@H](C)C(=O)OCC(C)(C)C)OC[C@H]1O[C@@H](n2cnc3c(OC)nc(N)nc32)[C@](C)(O)[C@@H]1O)C(C)C` (mixture of isomers), which EC50 (Hepatitis C virus) is on record?
Answer: Its EC50 is 0.17 µM.

Question: What about the EC90 (Hepatitis C virus) of the same compound?
Answer: Its EC90 is 0.69 µM.

Question: What about the CC50 at 72 h [1] of the same compound?
Answer: The CC50 at 72 h was greater than 100 µM.

Question: Which results are given for `CCCCNP(=O)(N[C@@H](C)C(=O)OCc1ccccc1)OC[C@H]1O[C@@H](n2cnc3c(OC)nc(N)nc32)[C@](C)(O)[C@@H]1O` (mixture of isomers)?
Answer: EC50 (Hepatitis C virus): 0.44 µM; EC90 (Hepatitis C virus): 1.68 µM; CC50 at 72 h [1]: > 100 µM

Question: What does the source list for `CCCCNP(=O)(N[C@@H](C)C(=O)OCC(C)(C)C)OC[C@H]1O[C@@H](n2cnc3c(OC)nc(N)nc32)[C@](C)(O)[C@@H]1O` (mixture of isomers)?
Answer: EC50 (Hepatitis C virus): 0.41 µM; EC90 (Hepatitis C virus): 1.5 µM; CC50 at 72 h [1]: > 100 µM

Question: Which results are given for `CCCCCNP(=O)(N[C@@H](C)C(=O)OCC(C)(C)C)OC[C@H]1O[C@@H](n2cnc3c(OC)nc(N)nc32)[C@](C)(O)[C@@H]1O` (mixture of isomers)?
Answer: EC50 (Hepatitis C virus): 0.11 µM; EC90 (Hepatitis C virus): 0.52 µM; CC50 at 72 h [1]: > 100 µM

Question: For `COc1nc(N)nc2c1ncn2[C@@H]1O[C@H](COP(=O)(NC2CC2)N[C@@H](C)C(=O)OCC(C)(C)C)[C@@H](O)[C@@]1(C)O` (mixture of isomers), which EC50 (Hepatitis C virus) is on record?
Answer: Its EC50 is 0.87 µM.

Question: And the EC90 (Hepatitis C virus)?
Answer: Its EC90 is 4.7 µM.

Question: What about the CC50 at 72 h [1] of the same compound?
Answer: The CC50 at 72 h was greater than 100 µM.

Question: Which EC50 (Hepatitis C virus) does the source give for `COc1nc(N)nc2c1ncn2[C@@H]1O[C@H](COP(=O)(NCc2ccccc2)N[C@@H](C)C(=O)OCC(C)(C)C)[C@@H](O)[C@@]1(C)O` (mixture of isomers) here?
Answer: The EC50 was 0.43 µM.

Question: And the EC90 (Hepatitis C virus)?
Answer: Its EC90 is 1.9 µM.

Question: What about the CC50 at 72 h [1] of the same compound?
Answer: The CC50 at 72 h was greater than 100 µM.

Question: With `COc1nc(N)nc2c1ncn2[C@@H]1O[C@H](COP(=O)(Nc2ccccc2)N[C@@H](C)C(=O)OCC(C)(C)C)[C@@H](O)[C@@]1(C)O` (mixture of isomers) as the compound, how does the EC50 (Hepatitis C virus) read?
Answer: Its EC50 is 0.27 µM.

Question: And the EC90 (Hepatitis C virus)?
Answer: Its EC90 is 0.82 µM.

Question: What about the CC50 at 72 h [1] of the same compound?
Answer: Its CC50 at 72 h is greater than 100 µM.

Question: Which results are given for `COc1nc(N)nc2c1ncn2[C@@H]1O[C@H](COP(=O)(Nc2cccc3ccccc23)N[C@@H](C)C(=O)OCC(C)(C)C)[C@@H](O)[C@@]1(C)O` (mixture of isomers)?
Answer: EC50 (Hepatitis C virus): 0.13 µM; EC90 (Hepatitis C virus): 0.56 µM; CC50 at 72 h [1]: > 100 µM

Question: What does the source list for `CCN(CC)P(=O)(N[C@@H](C)C(=O)OCC(C)(C)C)OC[C@H]1O[C@@H](n2cnc3c(OC)nc(N)nc32)[C@](C)(O)[C@@H]1O` (mixture of isomers)?
Answer: EC50 (Hepatitis C virus): 3.7 µM; EC90 (Hepatitis C virus): > 10 µM; CC50 at 72 h [1]: > 100 µM

Question: With `COc1nc(N)nc2c1ncn2[C@@H]1O[C@H](COP(=O)(N[C@@H](C)C(=O)OCC(C)(C)C)N2CCCC2)[C@@H](O)[C@@]1(C)O` (mixture of isomers) as the compound, how does the EC50 (Hepatitis C virus) read?
Answer: Its EC50 is 0.87 µM.

Question: And the EC90 (Hepatitis C virus)?
Answer: The EC90 was 4 µM.

Question: What about the CC50 at 72 h [1] of the same compound?
Answer: Its CC50 at 72 h is greater than 100 µM.

Question: Which results are given for `CCOc1nc(N)nc2c1ncn2[C@@H]1O[C@H](COP(=O)(N[C@@H](C)C(=O)OC2CCCCC2)N[C@@H](C)C(=O)OC2CCCCC2)[C@@H](O)[C@@]1(C)O` (mixture of isomers)?
Answer: EC50 (Hepatitis C virus): 0.05 µM; EC90 (Hepatitis C virus): 0.15 µM; CC50 at 72 h [1]: 69 µM

Question: With `CCOc1nc(N)nc2c1ncn2[C@@H]1O[C@H](COP(=O)(N[C@@H](C)C(=O)OCc2ccccc2)N[C@@H](C)C(=O)OCc2ccccc2)[C@@H](O)[C@@]1(C)O` (mixture of isomers) as the compound, how does the EC50 (Hepatitis C virus) read?
Answer: Its EC50 is 0.29 µM.

Question: What about the EC90 (Hepatitis C virus) of the same compound?
Answer: The EC90 was 1 µM.

Question: And the CC50 at 72 h [1]?
Answer: The CC50 at 72 h was 62 µM.

Question: For `CCOc1nc(N)nc2c1ncn2[C@@H]1O[C@H](COP(=O)(N[C@@H](C)C(=O)OCC(C)(C)C)N[C@@H](C)C(=O)OCC(C)(C)C)[C@@H](O)[C@@]1(C)O` (mixture of isomers), which EC50 (Hepatitis C virus) is on record?
Answer: Its EC50 is 0.04 µM.

Question: And the EC90 (Hepatitis C virus)?
Answer: The EC90 was 0.11 µM.

Question: And the CC50 at 72 h [1]?
Answer: The CC50 at 72 h was 72 µM.

Question: Which results are given for `C[C@@]1(O)[C@H](O)[C@@H](CO)O[C@H]1n1cnc2c(=O)[nH]c(N)nc21` [2'-B-METHYL-GUANOSINE]?
Answer: EC50 (Hepatitis C virus): 2.2 µM; EC90 (Hepatitis C virus): 8.3 µM; CC50 at 72 h [1]: > 100 µM

Question: For `COc1nc(N)nc2c1ncn2[C@@H]1O[C@H](CO)[C@@H](O)[C@@]1(C)O` [BETA-2'-C-METHYL-6-O-METHYL GUANOSINE], which EC50 (Hepatitis C virus) is on record?
Answer: The EC50 was 4.4 µM.

Question: And the EC90 (Hepatitis C virus)?
Answer: The EC90 was 19.4 µM.

Question: And the CC50 at 72 h [1]?
Answer: The CC50 at 72 h was greater than 100 µM.
